# Data from ChEMBL document CHEMBL5303300, “EUbOPEN Chemogenomics Library - Multiplex” (2023).
# Where “and” joins values, the source holds several entries; their conditions need not be identical. Equal values may be shown once.
# Tested on: Fibroblast
# Experiment: Multiplex assay against human fibroblast
# Format: toxicity, cell-based
# Conditions: number of replicates 2
# Procedure, shortened: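 Tubulin, mitochondrial-mass and membrane-permeability phenotypes are per cents of healthy-nucleus cells. Cells were gated by CellPathfinder machine learning into Hoechst high-intensity objects or normal cells, normal cells into healthy, pyknosed or fragmented nuclei, and pyknosed cells into mitotic or apoptotic. Before that, live cells stained at seeding with Hoechst33342, BioTracker Green Microtubule Cytoskeleton Dye, MitoTracker Red and Annexin V Alexa Fluor 680 were imaged on a CQ1 microscope at 37°C and 5% CO2 after compound addition.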
# [1] = 12 h, 1 µM, compound concentration 1 uM
# [2] = 12 h, 10 µM, compound concentration 10 uM
# [3] = 24 h, 1 µM, compound concentration 1 uM
# [4] = 24 h, 10 µM, compound concentration 10 uM
# [5] = 48 h, 1 µM, compound concentration 1 uM
# [6] = 48 h, 10 µM, compound concentration 10 uM
smiles,measurement,setting,value
CC1=C(C)C(=O)C(C(C)(C)CC(=O)N(CCCCSC[C@H]2O[C@@H](n3cnc4c(N)ncnc43)[C@H](O)[C@@H]2O)Cc2cccc(-c3ccc(Cl)cc3)c2)=C(C)C1=O,Population Apoptotic (%),[1],43% and 35%
same,Population Fragmented Nuclei (%),[1],13% and 7%
same,Population Healthy Nuclei (%),[1],72% and 77%
same,Population Hoechst High Intensity Objects (%),[1],0%
same,Population Membrane Permeable-Phenotype (%),[1],1% and 6%
same,Population Mitochondria Different-Phenotype (%),[1],0% and 1%
same,Population Mitotic Cells (%),[1],56% and 64%
same,Population Normal (%),[1],100%
same,Population Pyknosed Nuclei (%),[1],14%
same,Population Tubulin-Different-Phenotype (%),[1],34% and 18%
same,Total Cell Count,[1],228 and 306
same,Population Apoptotic (%),[2],36% and 30%
same,Population Fragmented Nuclei (%),[2],11% and 17%
same,Population Healthy Nuclei (%),[2],76% and 62%
same,Population Hoechst High Intensity Objects (%),[2],0% and 1%
same,Population Membrane Permeable-Phenotype (%),[2],18% and 15%
same,Population Mitochondria Different-Phenotype (%),[2],4% and 3%
same,Population Mitotic Cells (%),[2],63% and 69%
same,Population Normal (%),[2],100% and 99%
same,Population Pyknosed Nuclei (%),[2],11% and 19%
same,Population Tubulin-Different-Phenotype (%),[2],73% and 74%
same,Total Cell Count,[2],186 and 201
same,Population Apoptotic (%),[3],57% and 51%
same,Population Fragmented Nuclei (%),[3],8% and 9%
same,Population Healthy Nuclei (%),[3],85% and 79%
same,Population Hoechst High Intensity Objects (%),[3],0%
same,Population Membrane Permeable-Phenotype (%),[3],5% and 2%
same,Population Mitochondria Different-Phenotype (%),[3],2% and 1%
same,Population Mitotic Cells (%),[3],42% and 48%
same,Population Normal (%),[3],99% and 100%
same,Population Pyknosed Nuclei (%),[3],5% and 11%
same,Population Tubulin-Different-Phenotype (%),[3],24% and 12%
same,Total Cell Count,[3],235 and 305
same,Population Apoptotic (%),[4],46% and 45%
same,Population Fragmented Nuclei (%),[4],13% and 14%
same,Population Healthy Nuclei (%),[4],78% and 68%
same,Population Hoechst High Intensity Objects (%),[4],0%
same,Population Membrane Permeable-Phenotype (%),[4],4% and 8%
same,Population Mitochondria Different-Phenotype (%),[4],13% and 17%
same,Population Mitotic Cells (%),[4],53% and 54%
same,Population Normal (%),[4],100% and 99%
same,Population Pyknosed Nuclei (%),[4],8% and 17%
same,Population Tubulin-Different-Phenotype (%),[4],78% and 83%
same,Total Cell Count,[4],182 and 183
same,Population Apoptotic (%),[5],50%
same,Population Fragmented Nuclei (%),[5],12% and 13%
same,Population Healthy Nuclei (%),[5],83% and 81%
same,Population Hoechst High Intensity Objects (%),[5],0%
same,Population Membrane Permeable-Phenotype (%),[5],3% and 1%
same,Population Mitochondria Different-Phenotype (%),[5],0%
same,Population Mitotic Cells (%),[5],50%
same,Population Normal (%),[5],99%
same,Population Pyknosed Nuclei (%),[5],3% and 5%
same,Population Tubulin-Different-Phenotype (%),[5],13% and 5%
same,Total Cell Count,[5],257 and 316
same,Population Apoptotic (%),[6],71% and 65%
same,Population Fragmented Nuclei (%),[6],18% and 20%
same,Population Healthy Nuclei (%),[6],74% and 69%
same,Population Hoechst High Intensity Objects (%),[6],0%
same,Population Membrane Permeable-Phenotype (%),[6],0% and 5%
same,Population Mitochondria Different-Phenotype (%),[6],6% and 13%
same,Population Mitotic Cells (%),[6],28% and 35%
same,Population Normal (%),[6],100%
same,Population Pyknosed Nuclei (%),[6],7% and 10%
same,Population Tubulin-Different-Phenotype (%),[6],76% and 69%
same,Total Cell Count,[6],197
Cc1cc(NC(=O)c2cccc(NC(=O)/C=C/CN(C)C)c2)ccc1Nc1nccc(-c2cccnc2)n1,Population Apoptotic (%),[1],39% and 33%
same,Population Fragmented Nuclei (%),[1],12% and 17%
same,Population Healthy Nuclei (%),[1],63% and 56%
same,Population Hoechst High Intensity Objects (%),[1],0%
same,Population Membrane Permeable-Phenotype (%),[1],9% and 11%
same,Population Mitochondria Different-Phenotype (%),[1],0% and 1%
same,Population Mitotic Cells (%),[1],60% and 66%
same,Population Normal (%),[1],100%
same,Population Pyknosed Nuclei (%),[1],24% and 25%
same,Population Tubulin-Different-Phenotype (%),[1],18% and 11%
same,Total Cell Count,[1],190 and 197
same,Population Apoptotic (%),[2],48% and 33%
same,Population Fragmented Nuclei (%),[2],4% and 10%
same,Population Healthy Nuclei (%),[2],53% and 56%
same,Population Hoechst High Intensity Objects (%),[2],0%
same,Population Membrane Permeable-Phenotype (%),[2],7% and 14%
same,Population Mitochondria Different-Phenotype (%),[2],8% and 2%
same,Population Mitotic Cells (%),[2],51% and 66%
same,Population Normal (%),[2],100% and 99%
same,Population Pyknosed Nuclei (%),[2],41% and 33%
same,Population Tubulin-Different-Phenotype (%),[2],77% and 50%
same,Total Cell Count,[2],130 and 219
same,Population Apoptotic (%),[3],47% and 40%
same,Population Fragmented Nuclei (%),[3],22% and 24%
same,Population Healthy Nuclei (%),[3],54% and 52%
same,Population Hoechst High Intensity Objects (%),[3],0%
same,Population Membrane Permeable-Phenotype (%),[3],5% and 3%
same,Population Mitochondria Different-Phenotype (%),[3],0% and 2%
same,Population Mitotic Cells (%),[3],52% and 59%
same,Population Normal (%),[3],100%
same,Population Pyknosed Nuclei (%),[3],23%
same,Population Tubulin-Different-Phenotype (%),[3],21% and 13%
same,Total Cell Count,[3],230 and 222
same,Population Apoptotic (%),[4],53% and 39%
same,Population Fragmented Nuclei (%),[4],11%
same,Population Healthy Nuclei (%),[4],36% and 51%
same,Population Hoechst High Intensity Objects (%),[4],0%
same,Population Membrane Permeable-Phenotype (%),[4],6% and 7%
same,Population Mitochondria Different-Phenotype (%),[4],18% and 13%
same,Population Mitotic Cells (%),[4],46% and 60%
same,Population Normal (%),[4],99%
same,Population Pyknosed Nuclei (%),[4],51% and 36%
same,Population Tubulin-Different-Phenotype (%),[4],81% and 63%
same,Total Cell Count,[4],118 and 221
same,Population Apoptotic (%),[5],68% and 75%
same,Population Fragmented Nuclei (%),[5],24% and 29%
same,Population Healthy Nuclei (%),[5],62% and 60%
same,Population Hoechst High Intensity Objects (%),[5],0%
same,Population Membrane Permeable-Phenotype (%),[5],6% and 4%
same,Population Mitochondria Different-Phenotype (%),[5],1% and 0%
same,Population Mitotic Cells (%),[5],31% and 25%
same,Population Normal (%),[5],100% and 99%
same,Population Pyknosed Nuclei (%),[5],13% and 10%
same,Population Tubulin-Different-Phenotype (%),[5],23% and 29%
same,Total Cell Count,[5],237 and 239
same,Population Apoptotic (%),[6],82% and 60%
same,Population Fragmented Nuclei (%),[6],14%
same,Population Healthy Nuclei (%),[6],30% and 39%
same,Population Hoechst High Intensity Objects (%),[6],0%
same,Population Membrane Permeable-Phenotype (%),[6],19% and 12%
same,Population Mitochondria Different-Phenotype (%),[6],22% and 15%
same,Population Mitotic Cells (%),[6],17% and 39%
same,Population Normal (%),[6],100% and 99%
same,Population Pyknosed Nuclei (%),[6],54% and 45%
same,Population Tubulin-Different-Phenotype (%),[6],80% and 78%
same,Total Cell Count,[6],117 and 218
